Laboratory results as given in ChEMBL document CHEMBL1932986, “Synthesis and in vitro antimycobacterial activity of compounds derived from (R)- and (S)-2-amino-1-butanol - The crucial role of the configuration” (Eur J Med Chem, 2012).
Converted amounts (≈) assume the structure as drawn. The source made the active and inactive calls. The rule behind the calls is not given here.

Experiments:
Format in all cases: functional
[1] = tested on: Mycobacterium tuberculosis; assay: Antimycobacterial activity against Mycobacterium tuberculosis H37Rv after 45 days
How it was run: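 Canetti proportion method. Compound in DMSO is added to Löwenstein–Jensen egg medium before coagulation (30 min, 85 °C), tested at three levels plus a lower one where needed. Tubes are inoculated with H37Rv at 10⁵ cells/ml and incubated 45 days at 37 °C. Colony counts versus drug-free control give percentage inhibition.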

[2] = tested on: Micrococcus luteus; assay: Antibacterial activity against Sarcina lutea ATCC 9341 at 50 mg/ml after 24 hrs by agar diffusion test; conditions: for zone of inhibition at 50000 µg/mL: ATCC 9341, 24 h, read-out: DIZ
How it was run: (§1)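 Agar diffusion: bacteria grown 24 h at 37 °C on nutrient agar. Wells in the agar are filled with […] of compound solution in DMSO at various concentrations. The diameter of the clear zone around the application point is measured. Bracketed values give the lowest concentration (mg/ml) that produces a zone >11 mm. A first screen is run at 50 mg/ml.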

[3] = tested on: Penicillium chrysogenum; assay: Antifungal activity against Penicillium chrysogenum CECT 2802 at 50 mg/ml after 72 hrs by agar diffusion test; conditions: for zone of inhibition at 50000 µg/mL: CECT 2802, 72 h, read-out: DIZ
How it was run: (§2)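 Agar diffusion: yeasts grown on yeast peptone dextrose agar and fungi on potato dextrose agar. Wells are filled with […] of compound solution in DMSO at various concentrations, and the clear-zone diameter is measured. Bracketed values give the lowest concentration (mg/ml) that produces a zone >11 mm. A first screen is run at 50 mg/ml.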

[4] = tested on: Micrococcus luteus; assay: Antibacterial activity against Micrococcus luteus ATCC 9631 at 50 mg/ml after 24 hrs by agar diffusion test; conditions: for zone of inhibition at 50000 µg/mL: ATCC 9631, 24 h, read-out: DIZ
How it was run: (§3)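 Agar diffusion: wells in agar filled with […] DMSO solution of compound at various concentrations; diameter of clear zone around application point measured. Bacteria grown 24 h at 37 °C on nutrient agar. Compounds first screened at 50 mg/ml; those active then tested at lower concentrations. Bracketed value = lowest concentration (mg/ml) giving zone >11 mm, reported only if activity retained at ≤1.25 mg/ml.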

[5] = tested on: Candida tropicalis; assay: Antifungal activity against Candida tropicalis ATCC 20336 at 50 mg/ml after 72 hrs by agar diffusion test; conditions: for zone of inhibition at 50000 µg/mL: ATCC 20336, 72 h, read-out: DIZ; how it was run: as §2
[6] = tested on: Bacillus mycoides; assay: Antibacterial activity against Bacillus mycoides DSMZ 274 at 50 mg/ml after 24 hrs by agar diffusion test; conditions: for zone of inhibition at 50000 µg/mL: DSMZ 274, 24 h, read-out: DIZ; how it was run: as §3
[7] = tested on: Saccharomyces cerevisiae; assay: Antifungal activity against Saccharomyces cerevisiae ATCC 9763 at 50 mg/ml after 72 hrs by agar diffusion test; conditions: for zone of inhibition at 50000 µg/mL: ATCC 9763, 72 h, read-out: DIZ; how it was run: as §2
[8] = tested on: Staphylococcus aureus; assay: Antibacterial activity against Staphylococcus aureus NRRL B 313 at 50 mg/ml after 24 hrs by agar diffusion test; conditions: for zone of inhibition at 50000 µg/mL: NRRL B 313, 24 h, read-out: DIZ; how it was run: as §1
[9] = tested on: Priestia megaterium; assay: Antibacterial activity against Bacillus megaterium NRRL 1353895 at 50 mg/ml after 24 hrs by agar diffusion test; conditions: for zone of inhibition at 50000 µg/mL: NRRL 1353895, 24 h, read-out: DIZ; how it was run: as §3
[10] = tested on: Bacillus; assay: Antibacterial activity against Bacillus idosus B 241 at 50 mg/ml after 24 hrs by agar diffusion test; conditions: for zone of inhibition at 50000 µg/mL: B 241, 24 h, read-out: DIZ; how it was run: as §3
[11] = tested on: Acinetobacter johnsonii; assay: Antibacterial activity against Acinetobacter johnsonii ATCC 17909 at 50 mg/ml after 24 hrs by agar diffusion test; conditions: for zone of inhibition at 50000 µg/mL: ATCC 17909, 24 h, read-out: DIZ; how it was run: as §3
[12] = tested on: Escherichia coli; assay: Antibacterial activity against Escherichia coli ATCC 8739 at 50 mg/ml after 24 hrs by agar diffusion test; conditions: for zone of inhibition at 50000 µg/mL: ATCC 8739, 24 h, read-out: DIZ; how it was run: as §3
[13] = tested on: Bacillus cereus; assay: Antibacterial activity against Bacillus cereus ATCC 11778 at 50 mg/ml after 24 hrs by agar diffusion test; conditions: for zone of inhibition at 50000 µg/mL: ATCC 11778, 24 h, read-out: DIZ; how it was run: as §3
[14] = tested on: Bacillus subtilis; assay: Antibacterial activity against Bacillus subtilis ATCC 6633 at 50 mg/ml after 24 hrs by agar diffusion test; conditions: for zone of inhibition at 50000 µg/mL: ATCC 6633, 24 h, read-out: DIZ; how it was run: as §3

| SMILES | MIC [1] | zone of inhibition at 50000 µg/mL [2] | zone of inhibition at 50000 µg/mL [4] | zone of inhibition at 50000 µg/mL [6] | zone of inhibition at 50000 µg/mL [7] | zone of inhibition at 50000 µg/mL [8] | zone of inhibition at 50000 µg/mL [9] | zone of inhibition at 50000 µg/mL [11] | diameter of the inhibition zone (DIZ) [14] | diameter of the inhibition zone (DIZ) [13] | diameter of the inhibition zone (DIZ) [3] | diameter of the inhibition zone (DIZ) [4] | diameter of the inhibition zone (DIZ) [5] | diameter of the inhibition zone (DIZ) [6] | diameter of the inhibition zone (DIZ) [7] | diameter of the inhibition zone (DIZ) [8] | diameter of the inhibition zone (DIZ) [9] | diameter of the inhibition zone (DIZ) [10] | diameter of the inhibition zone (DIZ) [11] | diameter of the inhibition zone (DIZ) [12] | also measured |
| --- | --- | --- | --- | --- | --- | --- | --- | --- | --- | --- | --- | --- | --- | --- | --- | --- | --- | --- | --- | --- | --- |
| CC[C@@H]1COc2cc3ccccc3c(=O)n21 | 23.2 µM (≈ 5 µg/mL) | 13 mm | 15 mm | 15 mm | 11 mm | 12 mm | 13 mm | 10 mm | inactive | – | – | – | – | – | – | – | – | – | – | – | zone of inhibition at 50000 µg/mL [3]: 35 mm; zone of inhibition at 50000 µg/mL [5]: 20 mm; zone of inhibition at 50000 µg/mL [10]: 15 mm; zone of inhibition at 50000 µg/mL [12]: 0 mm; zone of inhibition at 50000 µg/mL [13]: 18 mm |
| CC[C@H](CO)NC1c2ccccc2-c2ccccc21 | 19.7 µM (≈ 5 µg/mL) | 17 mm | 17 mm | 17 mm | 22 mm | 12 mm | 22 mm | 16 mm | inactive | inactive | – | – | – | – | – | – | – | – | – | – | zone of inhibition at 50000 µg/mL [3]: 20 mm; zone of inhibition at 50000 µg/mL [5]: 17 mm; zone of inhibition at 50000 µg/mL [10]: 15 mm; zone of inhibition at 50000 µg/mL [12]: 12 mm |
| CC[C@H](CO)N1C(=O)CCC1=O | > 29.2 µM | – | – | – | – | – | – | – | inactive | inactive | inactive | inactive | inactive | inactive | inactive | inactive | inactive | inactive | inactive | inactive | diameter of the inhibition zone (DIZ) [2]: inactive |
| CC[C@H](CO)NC(=O)c1cccc2ccccc12 | > 20.6 µM | – | – | – | – | – | – | – | inactive | inactive | inactive | inactive | inactive | inactive | inactive | inactive | inactive | inactive | inactive | inactive | diameter of the inhibition zone (DIZ) [2]: inactive |
| CC[C@H](CO)NCc1ccccc1OC | > 23.9 µM | – | 11 mm | 11 mm | 16 mm | 10 mm | 11 mm | 10 mm | – | – | inactive | – | inactive | – | – | – | – | – | – | inactive | zone of inhibition at 50000 µg/mL [10]: 15 mm; zone of inhibition at 50000 µg/mL [13]: 13 mm; zone of inhibition at 50000 µg/mL [14]: 10 mm |
| CC[C@H](CO)NCc1cccc2ccccc12 | 21.8 µM (≈ 5 µg/mL) | 13 mm | 17 mm | 18 mm | 32 mm | 16 mm | 10 mm | 20 mm | – | – | – | – | – | – | – | – | – | – | – | – | zone of inhibition at 50000 µg/mL [3]: 22 mm; zone of inhibition at 50000 µg/mL [5]: 30 mm; zone of inhibition at 50000 µg/mL [10]: 18 mm; zone of inhibition at 50000 µg/mL [12]: 28 mm; zone of inhibition at 50000 µg/mL [13]: 15 mm; zone of inhibition at 50000 µg/mL [14]: 17 mm |
| CC[C@H](CO)NC(=O)c1ccc2ccccc2c1 | > 20.6 µM | – | – | – | – | – | – | – | inactive | inactive | inactive | inactive | inactive | inactive | inactive | inactive | inactive | inactive | inactive | inactive | diameter of the inhibition zone (DIZ) [2]: inactive |
| CC[C@H](CO)N(Cc1cc2c(cc1Cl)OCO2)Cc1cc2c(cc1Cl)OCO2 | > 11.7 µM | 10 mm | – | – | – | – | 10 mm | – | inactive | inactive | inactive | – | inactive | inactive | inactive | inactive | – | inactive | inactive | inactive | – |
| CC[C@H](CO)NC(=O)c1ccccc1Br | > 18.4 µM | – | – | – | – | – | – | – | inactive | inactive | inactive | inactive | inactive | inactive | inactive | inactive | inactive | inactive | inactive | – | diameter of the inhibition zone (DIZ) [2]: inactive |
| CC[C@H](CO)NC(=S)Nc1ccccc1 | > 22.3 µM | 12 mm | 12 mm | 12 mm | 15 mm | – | 13 mm | 12 mm | inactive | – | – | – | – | – | – | inactive | – | inactive | – | – | zone of inhibition at 50000 µg/mL [5]: 16 mm; zone of inhibition at 50000 µg/mL [12]: 16 mm; zone of inhibition at 50000 µg/mL [13]: 14 mm |
| CC[C@H](CO)NS(=O)(=O)c1ccc(NC(C)=O)cc1 | > 17.5 µM | – | – | – | – | – | – | – | inactive | inactive | – | inactive | inactive | inactive | inactive | inactive | inactive | inactive | inactive | inactive | diameter of the inhibition zone (DIZ) [2]: inactive |
| CC[C@H](CO)N1C(=O)c2cccc3c(Br)ccc(c23)C1=O | > 14.4 µM | – | – | – | – | – | – | – | inactive | – | inactive | inactive | inactive | inactive | inactive | inactive | inactive | inactive | inactive | – | – |
| CC[C@H](CO)NCc1ccnc2ccccc12 | 21.7 µM (≈ 5 µg/mL) | 13 mm | 10 mm | 16 mm | – | 14 mm | 11 mm | 13 mm | – | – | – | – | – | – | – | – | – | – | – | – | zone of inhibition at 50000 µg/mL [3]: 20 mm; zone of inhibition at 50000 µg/mL [10]: 12 mm; zone of inhibition at 50000 µg/mL [12]: 20 mm; zone of inhibition at 50000 µg/mL [13]: 13 mm; zone of inhibition at 50000 µg/mL [14]: 10 mm |
